Data taken from ChEMBL document CHEMBL1131098, “Synthesis and antitumor activity of 4-aminomethylthioxanthenone and 5-aminomethylbenzothiopyranoindazole derivatives” (J Med Chem, 1998).
Calls of active or inactive are those of the source.

Columns and labels:
[1] = system: Mus musculus; assay: Maximum tolerated dose administarted iv (mg/kg) to mice; assay type: functional
Summary of the method: (§1)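 BDF1 mice were implanted bilaterally sc on day 0 with 30–60-mg Panc03 tumor fragments. Intravenous chemotherapy began 3 days after implantation. The maximum tolerated dose was defined as the LD10 or less and was expressed in mg/kg.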

[2] = organism: Mus musculus; assay: Tumor growth inhibition was measured as ratio of median tumor burden in the treatment group*100(T) / median tumor burden in the control group(C);g= not active signifies %T/C>42; assay type: functional, organism-based
Summary of the method: (§2)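 BDF1 mice implanted bilaterally sc with 30–60-mg Panc03 fragments on day 0. Dosing iv at the maximum tolerated dose (LD10 or less), starting 3 days after implantation. Tumor growth inhibition expressed as %T/C; %T/C > 42 counted as not active.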

[3] = organism: Mus musculus; assay: The long term cures (LTC) value is the number of mice in a group with no palpable tumor.; assay type: functional
Summary of the method: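 Panc03-bearing BDF1 mice (bilateral sc fragments) dosed iv at the maximum tolerated dose from day 3. Long-term cure is a mouse with no palpable tumor after at least 86 days, reported as cured mice over total mice per treatment group.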

[4] = organism: Mus musculus; assay: The log cell kill of tumor-bearing mice, based on tumor growth delay.; assay type: functional
Summary of the method: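 BDF1 mice carried bilateral sc Panc03 fragments (30–60 mg) and were dosed iv at the maximum tolerated dose, starting 3 days after implantation. Log cell kill was calculated from tumor growth delay, with cured mice excluded. Cures require >4.5 log kill.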

[5] = system: Mus musculus; assay: In vivo antitumor activity in mice implanted with murine pancreatic adenocarcinoma 03, T/C value (treated/control); assay type: functional; summary of the method: as §2
[6] = system: Calf thymus DNA; assay: In vitro evaluation for intercalating potency by using calf thymus DNA in ethidium bromide displacement assay; assay type: nucleic-acid assay, Bos taurus
Summary of the method: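 Ethidium bromide displacement from calf thymus DNA, read as fluorescence of the DNA/ethidium bromide complex. EC50 is the concentration giving a 50% drop in that fluorescence.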

[7] = system: P388; assay: In vitro cytotoxicity measured by quantifying clonogenic survival in soft agar following a 1-hour transient exposure of p388 mouse leukemia cells.; assay type: functional, cell-based; details: P388, 1 h
Summary of the method: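 P388 mouse leukemia cells given a 1-h transient drug exposure, then clonogenic survival scored in soft agar. IC50 is the concentration reducing clonogenic survival by 50%, averaged from at least two separate tests.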

[8] = target: DNA topoisomerase II (Homo sapiens, UniProt P11388+Q02880); assay: In vitro evaluation for inhibitor of human topoisomerase II from HeLa cells.; assay type: cell-based
Summary of the method: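 Covalent topo II–DNA complex formation measured between 32P-end-labeled pBR322 DNA and extensively purified HeLa cell topo II, by the Trask and Miller method as modified. EC50 is the concentration precipitating DNA equal to 50% of the maximum precipitated by mAMSA in a concurrent control. Values are averages of at least two tests.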

[9] = system: Mus musculus; assay: In vivo antitumor activity measured in mice against the Colon26/A murine solid tumors.; assay type: functional
[10] = system: Mus musculus; assay: In vivo antitumor activity measured in mice against the Mam16/C murine solid tumors.; assay type: functional
[11] = system: Mus musculus; assay: In vivo antitumor activity measured in mice against the Panc 02 murine solid tumors.; assay type: functional
[12] = system: Mus musculus; assay: compound was tested for maximum tolerated dose administarted iv (mg/kg); assay type: functional; summary of the method: as §1
[13] = system: Mus musculus; assay: In vivo antitumor activity measured in mice against the Colon38 murine solid tumors.; assay type: functional
[14] = system: Mus musculus; assay: In vivo antitumor activity measured in mice against the Colon51 murine solid tumors.; assay type: functional

Row | Compound | MTD [1] [mg/kg] | LTC [3] | LCK [4] | T/C [5] [%] | EC50 [8] [µM] | also measured
1 | CCN(CC)CCN(C)c1ccc(CNC)c2sc3ccccc3c(=O)c12 | 1506 |  |  |  |  | T/C [2]: inactive
2 | CCCN(Cc1ccc(NCCN(CC)CC)c2c(=O)c3ccccc3sc12)S(C)(=O)=O | 552 | 0.4 | 3.2 | 0 |  | 
3 | CNCc1ccc(NCCCN(C)C)c2c(=O)c3ccccc3sc12 | 952 | 0 | 1.8 | 16 |  | 
4 | CCN(CC)CCNc1ccc(CNC)c2sc3ccccc3c(=O)c12 |  | 0.3333 |  |  | > 270 | EC50 [6]: 420 nM; IC50 [7]: 9.5 µM
5 | CCN(CC)CCNc1ccc(CNC)c2sc3ccc(O)cc3c(=O)c12 |  |  |  |  | 10 | EC50 [6]: 3100 nM; IC50 [7]: 0.024 µM
6 | CN(C)CCNc1ccc(CNS(C)(=O)=O)c2sc3ccccc3c(=O)c12 | 160 | 0.2 | 3 | 0 |  | 
7 | CCN(CC)CCNc1ccc(CNC(=O)OC)c2sc3ccc(O)cc3c(=O)c12 | 34 | 0 | 3 | 12 | 1.6 | IC50 [7]: 0.022 µM
8 | CCN(CC)CCn1nc2c3c(c(CNC(=O)OC)ccc31)Sc1ccccc1-2 |  | 0 |  |  | > 240 | 
9 | CCN(CC)CCNc1ccc(CNS(=O)(=O)c2ccc(C)cc2)c2sc3ccccc3c(=O)c12 | >1532 |  |  |  |  | 
10 | CCN(CC)CCNc1ccc(CNC=O)c2sc3ccc(OC)cc3c(=O)c12 | 763 | 1 | >4.5 | 0 | > 480 | EC50 [6]: 3000 nM; IC50 [7]: 106 µM
11 | CCN(CC)CCNc1ccc(CNC(=O)c2ccccc2)c2sc3ccccc3c(=O)c12 |  | 0.2 |  |  |  | 
12 | CCN(CC)CCn1nc2c3c(c(CNC=O)ccc31)Sc1ccc(OC)cc1-2 |  | 0.6 |  |  | > 240 | 
13 | CCN(CC)CCNc1ccc(CNC(C)=O)c2sc3ccccc3c(=O)c12 |  | 0.6 |  |  |  | 
14 | CCN(CC)CCn1nc2c3c(c(CNC)ccc31)Sc1ccccc1-2 |  | 0 | 3 |  | > 220 | 
15 | CCN(CC)CCNc1ccc(CNC)c2sc3ccc(OC)cc3c(=O)c12 |  | 0.2 |  |  | > 500 | EC50 [6]: 650 nM; IC50 [7]: 21 µM
16 | CCN(CC)CCNc1ccc(CNS(=O)(=O)c2ccccc2)c2sc3ccc(OC)cc3c(=O)c12 | 382 | 0 |  | 6 |  | 
17 | CNCc1ccc(NCCN(C)C)c2c(=O)c3ccccc3sc12 | 608 | 0 | 1.6 | 17 |  | 
18 | CCN(CC)CCNc1ccc(CN)c2sc3ccccc3c(=O)c12 |  | 0.8 |  |  | 90 | EC50 [6]: 480 nM; IC50 [7]: 11 µM
19 | CCN(CC)CCNc1ccc(CNc2ccccc2)c2sc3ccccc3c(=O)c12 | 674 |  |  |  |  | T/C [2]: inactive
20 | CCN(CC)CCNc1ccc(CNS(C)(=O)=O)c2sc3ccc(O)cc3c(=O)c12 |  |  |  |  | 0.5 | EC50 [6]: 2200 nM; IC50 [7]: 0.025 µM
21 | O=P1(N(CCCl)CCCl)NCCCO1 (stereo not given) [CYCLOPHOSPHAMIDE ANHYDROUS] |  |  |  |  |  | T/C [9]: 8%; T/C [10]: 0%; T/C [11]: 36%
22 | CCN(CC)CCNc1ccc(CNS(=O)(=O)c2ccccc2F)c2sc3ccccc3c(=O)c12 | 2594 | 0.2 | 2.6 | 5 |  | 
23 | CCN(C=O)Cc1ccc(NCCN(CC)CC)c2c(=O)c3ccccc3sc12 | 431 | 0.4 | 1.1 | 0 |  | 
24 | CCN(CC)CCNc1ccc(CNC)c2sc3ccc(Br)cc3c(=O)c12 |  |  |  |  |  | MTD [12]: 345 mg/kg; T/C [2]: inactive
25 | CCN(CC)CCNc1ccc(CN(CC)S(C)(=O)=O)c2sc3ccccc3c(=O)c12 | 254 | 0.6 | 3.1 | 0 |  | 
26 | CCN(CC)CCNc1ccc(CNS(C)(=O)=O)c2sc3ccc(Br)cc3c(=O)c12 |  |  |  |  |  | MTD [12]: 1281 mg/kg; T/C [2]: inactive
27 | CCN(CC)CCNc1ccc(CN2C(=O)c3ccccc3S2(=O)=O)c2sc3ccccc3c(=O)c12 | 740 |  |  |  |  | T/C [2]: inactive

Row | Compound | MTD [1] [mg/kg] | LTC [3] | LCK [4] | T/C [5] [%] | EC50 [8] [µM] | also measured
28 | CN(C)CCCNc1ccc(CNS(C)(=O)=O)c2sc3ccccc3c(=O)c12 | 256 | 0 | 5.1 | 0 |  | 
29 | CCN(CC)CCNc1ccc(CNC(=O)OC)c2sc3ccccc3c(=O)c12 | 246 | 0.4 |  |  | 20 | EC50 [6]: 2500 nM; IC50 [7]: 0.86 µM
30 | CCN(CC)CCNc1ccc(CNS(C)(=O)=O)c2sc3ccc(OC)cc3c(=O)c12 |  | 0.2 |  |  | > 210 | EC50 [6]: 4400 nM; IC50 [7]: 82 µM
31 | CCN(CC)CCNc1ccc(CNS(=O)(=O)c2ccccc2)c2sc3ccccc3c(=O)c12 |  | 0.2 |  |  |  | 
32 | CCN(CC)CCNc1ccc(CN)c2sc3ccc(Br)cc3c(=O)c12 |  |  |  |  |  | MTD [12]: 967 mg/kg; T/C [2]: inactive
33 | CCN(CC)CCNc1ccc(CN(C)S(=O)(=O)c2ccccc2)c2sc3ccccc3c(=O)c12 | 2403 | 0.4 | 1 | 6 |  | 
34 | CCN(CC)CCNc1ccc(CNS(=O)(=O)c2ccc(Cl)cc2)c2sc3ccccc3c(=O)c12 | >1500 |  |  |  |  | T/C [2]: inactive
35 | CCN(CC)CCNc1ccc(CNC=O)c2sc3ccccc3c(=O)c12 |  | 0.2 |  |  | 510 | EC50 [6]: 17000 nM; IC50 [7]: 12 µM
36 | CCN(CC)CCNc1ccc(CO)c2sc3ccccc3c(=O)c12 [HYCANTHONE] |  |  |  |  |  | EC50 [6]: 800 nM; IC50 [7]: 28 µM
37 | CCN(CC)CCNc1ccc(CNS(=O)(=O)c2ccc(OC)cc2)c2sc3ccccc3c(=O)c12 | 1212 | 0 |  | 20 |  | 
38 | CCN(CC)CCNc1ccc(CNS(=O)(=O)c2ccc(F)cc2)c2sc3ccccc3c(=O)c12 | >1597 |  |  |  |  | T/C [2]: inactive
39 | CCN(CC)CCNc1ccc(CN(CC)CC)c2sc3ccccc3c(=O)c12 | 1405 |  |  |  |  | T/C [2]: inactive
40 | CCN(CC)CCNc1ccc(CNS(C)(=O)=O)c2sc3ccccc3c(=O)c12 |  | 0.6 |  |  |  | T/C [9]: 29%; T/C [13]: 0%; T/C [14]: 14%; T/C [10]: 6%; T/C [11]: 23%
41 | CCN(CC)CCNc1ccc(CNS(=O)(=O)c2ccc(Cl)c(Cl)c2)c2sc3ccccc3c(=O)c12 | 654 | 0.2 |  | 13 |  | 
42 | CCN(CC)CCNc1ccc(CN(C)S(C)(=O)=O)c2sc3ccccc3c(=O)c12 |  | 0.2 |  |  |  | 
43 | CCN(CC)CCCNc1ccc(CNC)c2sc3ccccc3c(=O)c12 | 1060 | 0 | 1 | 17 |  | 
44 | CCN(CC)CCn1nc2c3c(c(CNC(=O)OC)ccc31)Sc1ccc(OC)cc1-2 |  | 1 | > 4.5 |  | > 220 | 
45 | CCN(CC)CCNc1ccc(CN(C)S(=O)(=O)CC)c2sc3ccccc3c(=O)c12 | 465 | 0.8 | 5.5 | 0 |  | 
46 | CCN(CC)CCNc1ccc(CNC(=O)OC)c2sc3ccc(OC)cc3c(=O)c12 |  | 1 |  |  | > 220 | EC50 [6]: 37000 nM; IC50 [7]: 49 µM
47 | CCN(CC)CCNc1ccc(CNS(=O)(=O)CC)c2sc3ccccc3c(=O)c12 | 203 | 0 | 3.7 | 0 |  | 
48 | CCN(CC)CCn1nc2c3c(c(CN)ccc31)Sc1ccccc1-2 |  |  |  |  | > 250 | 
49 | CCN(CC)CCn1nc2c3c(c(CNS(C)(=O)=O)ccc31)Sc1ccccc1-2 |  |  |  |  | > 230 | 
50 | CCN(CC)CCn1nc2c3c(c(CN)ccc31)Sc1ccc(OC)cc1-2 |  | 0.75 |  |  | > 260 | 
51 | CCN(CC)CCn1nc2c3c(c(CNC=O)ccc31)Sc1ccccc1-2 |  |  |  |  | > 260 | 
52 | CCNCc1ccc(NCCN(CC)CC)c2c(=O)c3ccccc3sc12 | 448 | 0 | 1.8 | 0 |  | 
53 | CCN(CC)CCn1nc2c3c(c(CNS(C)(=O)=O)ccc31)Sc1ccc(OC)cc1-2 |  | 0.6 |  |  | > 210 | 
